Measurements reported in ChEMBL document CHEMBL4765301, “Discovery of novel TNNI3K inhibitor suppresses pyroptosis and apoptosis in murine myocardial infarction injury” (Eur J Med Chem, 2020).
pIC50: −log10 of the molar value. Active and inactive are the calls of the source. No cut-off for these calls is given here.

Key:
H9c2 [1] = experiment: Cytoprotective activity against OGD-induced cell death in rat H9c2 cells assessed as cell viability incubated for 24 hrs by LDH release assay; type: functional, cell-based; settings: dose 0.5-1 µM
How it was run: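 OGD-exposed H9c2 cells were treated with 0.5 or 1.0 µM inhibitor for 24 h. LDH released into the culture medium was measured with a commercial LDH cytotoxicity kit.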

[2] = biological target: T1, Serine/threonine-protein kinase TNNI3K (Homo sapiens) (UniProt Q59H18); experiment: Inhibition of TNNI3K (unknown origin) assessed as residual activity at 1 uM using biotinylated CTnI as substrate by HTRF analysis relative to control
T1 sequence (whole entry): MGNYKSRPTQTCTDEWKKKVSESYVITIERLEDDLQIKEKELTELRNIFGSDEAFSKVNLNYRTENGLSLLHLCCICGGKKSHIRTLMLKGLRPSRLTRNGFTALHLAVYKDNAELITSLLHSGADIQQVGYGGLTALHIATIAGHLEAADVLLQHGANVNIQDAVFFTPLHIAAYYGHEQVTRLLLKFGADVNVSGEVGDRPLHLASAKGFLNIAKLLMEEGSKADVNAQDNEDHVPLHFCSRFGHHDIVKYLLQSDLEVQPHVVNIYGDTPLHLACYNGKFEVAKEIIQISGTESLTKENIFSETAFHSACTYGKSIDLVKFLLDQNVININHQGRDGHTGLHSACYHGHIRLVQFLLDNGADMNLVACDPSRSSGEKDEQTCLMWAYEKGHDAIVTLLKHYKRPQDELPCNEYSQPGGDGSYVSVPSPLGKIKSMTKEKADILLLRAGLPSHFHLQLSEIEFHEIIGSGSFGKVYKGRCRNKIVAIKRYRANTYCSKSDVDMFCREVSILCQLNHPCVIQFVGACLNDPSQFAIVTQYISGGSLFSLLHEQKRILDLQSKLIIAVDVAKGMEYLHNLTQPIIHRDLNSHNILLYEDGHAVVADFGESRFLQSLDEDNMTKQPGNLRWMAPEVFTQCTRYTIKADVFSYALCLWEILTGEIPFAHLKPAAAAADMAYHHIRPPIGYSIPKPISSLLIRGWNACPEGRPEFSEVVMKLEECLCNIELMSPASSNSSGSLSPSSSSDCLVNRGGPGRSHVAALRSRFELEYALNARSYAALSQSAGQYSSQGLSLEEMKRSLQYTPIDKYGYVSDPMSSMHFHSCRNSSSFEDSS
How it was run: (§1)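 TNNI3K was assayed by HTRF using a GST-tagged TNNI3K kinase domain and a biotinylated cardiac troponin I substrate peptide, followed by the two HTRF detection reagents. Compounds were screened at 1.0 µM, then IC50s were determined.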

Mus musculus [3] = experiment: Cardioprotective activity in C57BL/6 mouse model of myocardial infarction assessed as reduction in collagen deposition at 25 mg/kg, ip administered for 28 days and measured on day 28 by […] staining based fluorescence microscopy; type: functional, organism-based; settings: time 28.0 day
How it was run: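 Male C57BL/6 mice (5-6 weeks); MI by permanent LAD ligation under ip ketamine (100mg/kg)/xylazine (10mg/kg) with ventilation; sham group operated without LAD occlusion. Post-MI mice randomised to sham, normal saline or inhibitor groups (n=4); 25 mg/kg given ip every two days. Hearts assessed after 28 days: TTC staining (infarct yellow-white, viable red), Masson's trichrome (blue collagen) and H&E.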

H9c2 [4] = experiment: Inhibition of OGD-induced apoptosis in rat H9c2 cells assessed as reduction in proIL-1beta level at 0.5 to 1 uM by Western blot analysis; type: functional, cell-based; settings: dose 0.5-1 µM
How it was run: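 H9c2 cells under OGD were treated with saline or 0.5 or 1.0 µM inhibitor. Cells were trypsinised, washed in cold PBS, lysed in RIPA with sonication and centrifuged 30 min. Total protein was quantified and separated by SDS-PAGE, then transferred to PVDF. Blots were probed with primary and secondary antibodies and detected by ECL.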

[5] = biological target: Receptor tyrosine-protein kinase erbB-2 (Homo sapiens) (UniProt P04626); experiment: Inhibition of recombinant human HER2 (676 to end residues) assessed as residual activity at 1 uM using poly(Glu, Tyr) 4:1 as substrate incubated for 40 mins by [gamma-33P]-ATP scintillation counting based radiometry assay relative to control
H9c2 [6] = experiment: Inhibition of OGD-induced apoptosis in rat H9c2 cells assessed as viable cells at 1 uM incubated for 24 hrs by annexinV-FITC and PI staining based flow cytometry analysis (reference value: 85 %); type: functional
H9c2 [7] = experiment: Inhibition of OGD-induced apoptosis in rat H9c2 cells assessed as viable cells at 0.5 uM incubated for 24 hrs by annexinV-FITC and PI staining based flow cytometry analysis (reference value: 85 %); type: functional
H9c2 [8] = experiment: Inhibition of OGD-induced apoptosis in rat H9c2 cells assessed as late apoptotic cells at 1 uM incubated for 24 hrs by annexinV-FITC and PI staining based flow cytometry analysis (reference value: 9 %); type: functional
[9] = biological target: T2, Serine/threonine-protein kinase TNNI3K (Homo sapiens, UniProt Q59H18); experiment: Inhibition of TNNI3K (unknown origin) using biotinylated CTnI as substrate by HTRF analysis; how it was run: as §1
T2 sequence (Q59H18 whole entry): T1 sequence (whole entry)

[10] = biological target: Epidermal growth factor receptor (Homo sapiens) (UniProt P00533); experiment: Inhibition of recombinant human EGFR (696 to end residues) assessed as residual activity at 1 uM using poly(Glu, Tyr) 4:1 as substrate incubated for 40 mins by [gamma-33P]-ATP scintillation counting based radiometry assay relative to control
H9c2 [11] = experiment: Inhibition of OGD-induced apoptosis in rat H9c2 cells assessed as reduction in NLRP3 level at 0.5 to 1 uM by immunofluorescence staining based fluorescence microscopy; type: functional, cell-based; settings: dose 0.5-1 µM
How it was run: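 In OGD-exposed H9c2 cells treated with 0.5 or 1.0 µM inhibitor, intracellular distribution and co-localisation of caspase-1 and NLRP3 were assessed by immunofluorescence microscopy.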

Mus musculus [12] = experiment: In vivo inhibition of TNNI3K in C57BL/6 mouse assessed as reduction in GSDMD at 25 mg/kg, ip administered for 28 days and measured on day 28 by immunohistochemical staining based fluorescence microscopy; type: functional, organism-based; settings: time 28.0 day
How it was run: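 Male C57BL/6 mice (5-6 weeks) with LAD-ligation MI; sham, saline or 25 mg/kg ip every two days, n=4, 28 days. Heart sections given EDTA (pH 8.0) or citrate (pH 6.0) microwave antigen retrieval, then primary antibody 30-40 min at 37°C. Detection by HRP polymer secondary with DAB (IHC) or fluorescent secondary (IF). Positive cells were quantified.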

H9c2 [13] = experiment: Cytoprotective activity against OGD-induced cell death in rat H9c2 cells assessed as cell viability at 10 uM incubated for 24 hrs by MTT assay (reference value: 42.08 to 49.11 %); type: functional; settings: read-out: Activity
H9c2 [14] = experiment: Cytoprotective activity against OGD-induced cell death in rat H9c2 cells assessed as cell viability at 1 uM incubated for 24 hrs by MTT assay (reference value: 42.08 to 49.11 %); type: functional; settings: read-out: Activity

Chain of Receptor tyrosine-protein kinase erbB-2 (Homo sapiens) (P04626 whole entry): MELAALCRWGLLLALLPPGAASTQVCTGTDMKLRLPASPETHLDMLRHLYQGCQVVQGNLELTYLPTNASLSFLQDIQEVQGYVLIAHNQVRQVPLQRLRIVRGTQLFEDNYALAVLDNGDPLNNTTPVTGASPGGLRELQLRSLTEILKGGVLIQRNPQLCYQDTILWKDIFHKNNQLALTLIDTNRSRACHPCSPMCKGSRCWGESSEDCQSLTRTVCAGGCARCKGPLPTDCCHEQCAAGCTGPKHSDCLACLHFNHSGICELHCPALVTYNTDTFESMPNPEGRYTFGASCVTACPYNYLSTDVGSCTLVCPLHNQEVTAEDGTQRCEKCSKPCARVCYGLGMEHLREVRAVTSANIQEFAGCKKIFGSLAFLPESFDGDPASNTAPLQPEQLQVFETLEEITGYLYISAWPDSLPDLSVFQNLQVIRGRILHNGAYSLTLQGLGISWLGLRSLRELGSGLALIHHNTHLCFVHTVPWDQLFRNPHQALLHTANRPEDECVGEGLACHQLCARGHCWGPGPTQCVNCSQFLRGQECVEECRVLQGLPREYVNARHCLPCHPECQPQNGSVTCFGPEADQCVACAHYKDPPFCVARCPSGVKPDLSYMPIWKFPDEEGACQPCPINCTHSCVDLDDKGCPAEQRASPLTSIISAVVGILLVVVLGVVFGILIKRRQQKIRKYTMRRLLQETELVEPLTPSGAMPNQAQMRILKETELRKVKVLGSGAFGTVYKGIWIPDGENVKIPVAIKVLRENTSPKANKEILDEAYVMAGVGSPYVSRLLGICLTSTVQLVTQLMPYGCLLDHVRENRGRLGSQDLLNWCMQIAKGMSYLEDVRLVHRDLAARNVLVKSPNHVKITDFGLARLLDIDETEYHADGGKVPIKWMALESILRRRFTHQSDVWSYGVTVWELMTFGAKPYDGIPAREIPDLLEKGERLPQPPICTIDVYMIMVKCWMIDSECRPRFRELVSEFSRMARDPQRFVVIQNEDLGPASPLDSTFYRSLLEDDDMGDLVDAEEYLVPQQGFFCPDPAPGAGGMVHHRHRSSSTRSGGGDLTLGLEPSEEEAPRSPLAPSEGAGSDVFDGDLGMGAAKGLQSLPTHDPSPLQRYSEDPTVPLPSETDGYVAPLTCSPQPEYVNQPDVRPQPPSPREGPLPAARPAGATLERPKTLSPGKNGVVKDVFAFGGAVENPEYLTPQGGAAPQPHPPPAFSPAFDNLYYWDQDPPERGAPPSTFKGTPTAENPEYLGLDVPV
Chain of Epidermal growth factor receptor (Homo sapiens) (P00533 whole entry): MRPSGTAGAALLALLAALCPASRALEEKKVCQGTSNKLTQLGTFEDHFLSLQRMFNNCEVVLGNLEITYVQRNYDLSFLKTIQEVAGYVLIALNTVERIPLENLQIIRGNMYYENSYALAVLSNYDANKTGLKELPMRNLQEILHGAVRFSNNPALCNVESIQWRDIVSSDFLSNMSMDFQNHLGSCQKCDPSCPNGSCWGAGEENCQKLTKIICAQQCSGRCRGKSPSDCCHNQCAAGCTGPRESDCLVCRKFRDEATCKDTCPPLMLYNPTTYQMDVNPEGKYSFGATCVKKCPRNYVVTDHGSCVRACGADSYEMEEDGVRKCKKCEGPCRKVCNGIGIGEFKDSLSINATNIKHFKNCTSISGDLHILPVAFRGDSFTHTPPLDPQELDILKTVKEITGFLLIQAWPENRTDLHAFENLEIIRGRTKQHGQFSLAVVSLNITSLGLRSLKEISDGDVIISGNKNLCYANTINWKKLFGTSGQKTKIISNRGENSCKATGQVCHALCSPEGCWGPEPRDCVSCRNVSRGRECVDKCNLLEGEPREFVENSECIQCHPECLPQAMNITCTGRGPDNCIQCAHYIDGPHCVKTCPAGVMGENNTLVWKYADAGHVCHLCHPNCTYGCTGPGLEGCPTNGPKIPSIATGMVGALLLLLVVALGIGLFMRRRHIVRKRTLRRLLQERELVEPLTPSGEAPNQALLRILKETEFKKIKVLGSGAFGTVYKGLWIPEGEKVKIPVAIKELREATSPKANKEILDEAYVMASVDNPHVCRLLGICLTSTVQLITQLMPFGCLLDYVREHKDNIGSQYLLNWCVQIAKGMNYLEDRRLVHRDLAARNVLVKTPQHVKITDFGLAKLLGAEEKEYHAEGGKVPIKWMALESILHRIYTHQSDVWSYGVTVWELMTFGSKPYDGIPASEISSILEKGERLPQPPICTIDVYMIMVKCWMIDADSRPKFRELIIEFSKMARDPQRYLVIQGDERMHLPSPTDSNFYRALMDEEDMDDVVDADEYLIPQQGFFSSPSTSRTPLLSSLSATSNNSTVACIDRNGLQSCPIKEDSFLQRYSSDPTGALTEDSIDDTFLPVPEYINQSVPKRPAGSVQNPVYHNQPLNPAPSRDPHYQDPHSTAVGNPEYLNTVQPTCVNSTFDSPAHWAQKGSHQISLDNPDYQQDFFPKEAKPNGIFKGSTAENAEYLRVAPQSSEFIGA

CN(C)CCCN1CCc2c(sc3ncnc(Nc4ccc(N(C)C)c(NC(=O)c5ccco5)c4)c23)C1
Activity (H9c2 [1]): Dose-dependent effect
Activity [2]: 28%
Activity (Mus musculus [3]): Active
inhibition (H9c2 [4]): inactive
Activity [5]: 96%
inhibition at 1 µM (H9c2 [6]): 90.7%
inhibition at 0.5 µM (H9c2 [7]): 87%
inhibition at 1 µM (H9c2 [8]): 5.02%
pIC50 [9]: 6.62
Activity [10]: 81%
inhibition (H9c2 [11]): Active
inhibition (Mus musculus [12]): Active
viability at 10 µM (H9c2 [13]): 89%
viability at 1 µM (H9c2 [14]): 73.8%
